Ki, Time and Activity data for 3 molecules are collected here from ChEMBL document CHEMBL4145534, “Computer-aided insights into receptor-ligand interaction for novel 5-arylhydantoin derivatives as serotonin 5-HT7 receptor agents with antidepressant activity” (Eur J Med Chem, 2018).

Bounds are passed on as bounds.

For orientation: Ki means a dissociation constant, usually derived from enzyme kinetics or from competition with a known ligand.

In data set [1] the target is D(2) dopamine receptor (Homo sapiens, UniProt P14416). Put plainly: Displacement of [3H]-raclopride from human D2L receptor expressed in HEK293 cell membranes after 1 hr by Microbeta scintillation counting method. A general note: Displacement assays read how much labelled ligand stays bound in the presence of the test substance.
Chain of D(2) dopamine receptor (P14416 whole entry): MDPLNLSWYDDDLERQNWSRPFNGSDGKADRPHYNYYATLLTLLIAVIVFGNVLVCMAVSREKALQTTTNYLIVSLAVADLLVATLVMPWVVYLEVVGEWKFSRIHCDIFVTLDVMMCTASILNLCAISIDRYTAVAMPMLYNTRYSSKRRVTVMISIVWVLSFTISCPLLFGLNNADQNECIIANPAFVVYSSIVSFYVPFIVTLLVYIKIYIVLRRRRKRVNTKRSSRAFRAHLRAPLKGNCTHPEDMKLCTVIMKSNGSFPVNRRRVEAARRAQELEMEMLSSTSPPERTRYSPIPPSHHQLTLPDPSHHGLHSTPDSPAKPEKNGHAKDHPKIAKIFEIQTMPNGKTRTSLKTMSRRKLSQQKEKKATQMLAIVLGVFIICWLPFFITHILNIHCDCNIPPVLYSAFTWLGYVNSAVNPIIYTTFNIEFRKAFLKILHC
Data set [2] concerns the target 5-hydroxytryptamine receptor 7 (Homo sapiens, UniProt P34969). Put plainly: Displacement of [3H]-5-CT from human 5HT7BR expressed in HEK293 cell membranes after 1 hr by Microbeta scintillation counting method.
Data set [3] addresses T1, Adrenergic receptor alpha-1 (Rattus norvegicus, UniProt P15823+P23944+P43140).
T1 sequence (P15823 whole entry): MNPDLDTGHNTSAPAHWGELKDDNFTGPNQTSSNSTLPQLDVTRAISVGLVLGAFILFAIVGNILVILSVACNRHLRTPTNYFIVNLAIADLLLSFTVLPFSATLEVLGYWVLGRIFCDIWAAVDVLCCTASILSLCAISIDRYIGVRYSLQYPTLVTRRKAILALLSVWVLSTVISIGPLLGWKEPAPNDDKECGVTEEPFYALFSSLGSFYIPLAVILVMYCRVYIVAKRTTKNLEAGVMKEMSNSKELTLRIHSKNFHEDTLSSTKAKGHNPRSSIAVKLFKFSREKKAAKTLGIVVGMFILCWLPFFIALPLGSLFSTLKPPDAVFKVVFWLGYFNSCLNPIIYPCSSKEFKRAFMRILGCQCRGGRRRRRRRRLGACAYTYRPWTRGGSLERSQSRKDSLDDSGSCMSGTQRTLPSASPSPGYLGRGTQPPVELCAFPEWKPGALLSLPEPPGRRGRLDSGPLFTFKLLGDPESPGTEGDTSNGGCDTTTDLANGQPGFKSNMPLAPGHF
T1 sequence (P23944 whole entry): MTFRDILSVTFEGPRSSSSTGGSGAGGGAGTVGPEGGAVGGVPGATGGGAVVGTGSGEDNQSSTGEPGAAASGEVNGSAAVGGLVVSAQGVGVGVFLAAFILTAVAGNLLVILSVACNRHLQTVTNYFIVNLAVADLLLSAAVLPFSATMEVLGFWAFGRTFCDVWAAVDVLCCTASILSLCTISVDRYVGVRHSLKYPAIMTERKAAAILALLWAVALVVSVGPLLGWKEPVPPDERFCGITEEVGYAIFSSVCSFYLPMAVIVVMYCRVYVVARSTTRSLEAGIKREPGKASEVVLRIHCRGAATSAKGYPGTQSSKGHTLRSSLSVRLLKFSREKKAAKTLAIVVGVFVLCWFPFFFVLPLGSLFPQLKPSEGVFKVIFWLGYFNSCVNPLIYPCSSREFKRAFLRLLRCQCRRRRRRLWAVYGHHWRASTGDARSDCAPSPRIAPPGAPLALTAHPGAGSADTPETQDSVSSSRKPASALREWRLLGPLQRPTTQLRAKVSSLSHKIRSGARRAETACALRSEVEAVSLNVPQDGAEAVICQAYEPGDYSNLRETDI
T1 sequence (P43140 whole entry): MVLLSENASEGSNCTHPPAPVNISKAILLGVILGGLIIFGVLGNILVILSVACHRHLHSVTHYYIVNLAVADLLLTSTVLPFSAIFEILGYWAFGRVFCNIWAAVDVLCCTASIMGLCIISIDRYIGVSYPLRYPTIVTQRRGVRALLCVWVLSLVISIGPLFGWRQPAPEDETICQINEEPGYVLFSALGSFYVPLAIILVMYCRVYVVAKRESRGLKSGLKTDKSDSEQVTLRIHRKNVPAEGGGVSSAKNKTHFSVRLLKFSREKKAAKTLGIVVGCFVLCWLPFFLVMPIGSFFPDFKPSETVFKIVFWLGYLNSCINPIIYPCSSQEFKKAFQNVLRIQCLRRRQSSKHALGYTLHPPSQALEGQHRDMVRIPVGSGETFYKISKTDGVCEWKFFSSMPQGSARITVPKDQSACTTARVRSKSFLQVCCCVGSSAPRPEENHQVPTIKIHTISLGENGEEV
In words: Displacement of [3H]-prazosin from alpha1-adrenergic receptor in rat brain cortex after 30 mins by Microbeta scintillation counting method.

Data set [4] addresses Beta-1 adrenergic receptor (Rattus norvegicus, UniProt P18090). Put plainly: Displacement of [3H]-CGP-12177 from beta1-adrenergic receptor in rat brain cortex after 1 hr by Microbeta scintillation counting method.
Data set [5] deals with Mus musculus. Put plainly: Antidepressant like activity in Swiss albino mouse assessed as immobility time at 5 mg/kg, ip administered 60 mins prior to test and measured last 4 mins of 6 mins test by forced swimming test (reference value: 159.78 to 183.56 secs). It counts as functional.
Data set [6] relates to Mus musculus. Put plainly: Antidepressant like activity in Swiss albino mouse assessed as immobility time at 10 mg/kg, ip administered 60 mins prior to test and measured last 4 mins of 6 mins test by forced swimming test (reference value: 159.78 to 183.56 secs). It counts as functional.
In data set [7] the test system is Mus musculus. Put plainly: Antidepressant like activity in Swiss albino mouse assessed as immobility time at 20 mg/kg, ip administered 60 mins prior to test and measured last 4 mins of 6 mins test by forced swimming test (reference value: 159.78 to 183.56 secs). Format: functional.
The subject of data set [8] is Mus musculus. In words: Anxiolytic-like activity in Swiss albino mouse assessed as number of punished crossings at 10 mg/kg, ip administered 60 mins prior to test and measured post 3 secs of electric shock by four-plate test (reference value: 3.8 to 4 /min). It counts as functional.
The subject of data set [9] is Mus musculus. Put plainly: Anxiolytic-like activity in Swiss albino mouse assessed as number of punished crossings at 20 mg/kg, ip administered 60 mins prior to test and measured post 3 secs of electric shock by four-plate test (reference value: 3.8 to 4 /min). It counts as functional.
The subject of data set [10] is Mus musculus. Put plainly: Anxiolytic-like activity in Swiss albino mouse assessed as number of punished crossings at 40 mg/kg, ip administered 60 mins prior to test and measured post 3 secs of electric shock by four-plate test (reference value: 3.8 to 4 /min). It counts as functional.
Data set [11] relates to Mus musculus. Put plainly: Effect on spontaneous locomotor activity in Swiss albino mouse at 20 mg/kg, ip administered 60 mins prior to test and measured for 3 to 6 mins. Conditions: in vivo. It counts as ADME, organism-based. The essentials: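 Male Swiss Albino mice given compound or vehicle (1% Tween 80, 10 ml/kg) i.p. 60 min before test. Each mouse placed alone in a cage for 30 min habituation. Ambulation (photobeam channel crossings) then recorded over a 3–6 min session. Means ± SEM.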

In data set [12] the test system is Mus musculus. Put plainly: Anxiolytic-like activity in Swiss albino mouse assessed as number of punished crossings at 5 mg/kg, ip administered 60 mins prior to test and measured post 3 secs of electric shock by four-plate test (reference value: 3.8 to 4 /min). It counts as functional.
Data set [13] has as its system Mus musculus. Put plainly: Antidepressant like activity in Swiss albino mouse assessed as decrease in immobility time at 10 mg/kg, ip administered 60 mins prior to test and measured last 4 mins of 6 mins test by forced swimming test relative to control. It counts as functional. Details: scale not given: the % may be the effect or the level left.

Chain of Beta-1 adrenergic receptor (P18090 whole entry): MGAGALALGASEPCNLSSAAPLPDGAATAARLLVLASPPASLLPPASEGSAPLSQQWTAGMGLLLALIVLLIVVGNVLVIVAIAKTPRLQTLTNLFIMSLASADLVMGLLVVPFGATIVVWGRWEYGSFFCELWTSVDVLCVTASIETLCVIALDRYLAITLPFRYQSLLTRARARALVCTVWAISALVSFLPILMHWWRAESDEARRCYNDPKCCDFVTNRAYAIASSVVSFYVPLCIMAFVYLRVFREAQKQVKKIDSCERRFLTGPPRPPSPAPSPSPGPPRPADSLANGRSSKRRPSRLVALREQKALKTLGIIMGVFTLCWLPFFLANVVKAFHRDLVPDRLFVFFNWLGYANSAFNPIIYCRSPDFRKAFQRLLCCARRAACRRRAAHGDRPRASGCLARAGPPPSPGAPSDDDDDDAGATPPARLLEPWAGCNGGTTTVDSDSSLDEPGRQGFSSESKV
Chain of 5-hydroxytryptamine receptor 7 (P34969 whole entry): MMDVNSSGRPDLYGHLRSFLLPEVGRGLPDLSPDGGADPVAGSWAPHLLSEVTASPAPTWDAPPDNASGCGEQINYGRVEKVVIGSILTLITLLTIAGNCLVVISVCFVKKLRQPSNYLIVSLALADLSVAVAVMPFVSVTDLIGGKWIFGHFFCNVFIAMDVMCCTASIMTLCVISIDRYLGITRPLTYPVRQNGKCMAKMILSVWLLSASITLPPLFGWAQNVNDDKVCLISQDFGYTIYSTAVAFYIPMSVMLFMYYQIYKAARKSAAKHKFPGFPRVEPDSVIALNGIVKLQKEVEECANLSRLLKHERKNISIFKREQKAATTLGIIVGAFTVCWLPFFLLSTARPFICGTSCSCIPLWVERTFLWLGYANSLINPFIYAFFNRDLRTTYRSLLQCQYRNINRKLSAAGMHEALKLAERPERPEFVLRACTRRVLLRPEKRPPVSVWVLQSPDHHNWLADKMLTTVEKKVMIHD

For the molecule `CC1(c2ccc(Br)cc2)NC(=O)N(CC(O)CN2CCN(c3ccccc3C#N)CC2)C1=O.Cl` (racemic), the inhibitory constant (Ki) in [1] was 506 nM; in data set [2] it was 7 nM; in data set [3] it was 200 nM; in data set [4], more than 10000 nM. For the same molecule, the Time in data set [5] is listed as 156.33 s; in data set [6], 136.63 s; in [7] it was 55.33 s. Also, the Activity was 3.9 min⁻¹ in data set [8], 3.7 min⁻¹ in data set [9], 4.3 min⁻¹ in data set [10] and “Non-Toxic” in data set [11].

On to `COc1ccccc1N1CCN(CC(O)CN2C(=O)NC(C)(c3ccc(Br)cc3)C2=O)CC1.Cl` (racemic), for which the Ki is 267 nM in [1], 10 nM in [2], 167 nM in data set [3] and more than 10000 nM in data set [4]. Further, the Time in data set [5] was 184.22 s; in data set [6], 179.44 s; in data set [7], 91.13 s. Also, the Activity in data set [12] was determined as 3.1 min⁻¹; in data set [8] it was 3.1 min⁻¹; in data set [9], 2.2 min⁻¹; in data set [13] it was 50%.

As for `CC1(c2ccc(Cl)cc2)NC(=O)N(CC(O)CN2CCN(c3ccccc3C#N)CC2)C1=O.Cl` (racemic), the Ki is 1280 nM in data set [1], 9 nM in data set [2], 250 nM in data set [3] and more than 10000 nM in data set [4].
